# Measurements: PMC3574199 (Bioorganic & medicinal chemistry, 2012)
# Experiments:
# Assay type in all cases: biochemical
# rat nNOS = rat nNOS (Rattus norvegicus, UniProt P29476); test: Nitric oxide hemoglobin capture assay, nNOS
# In short: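 Recombinant rat nNOS was expressed in E. coli. Assays ran at room temperature in 100 mM Hepes pH 7.4 with 10 µM L-arginine, 1.6 mM CaCl2, 11.6 µg/mL calmodulin, 100 µM DTT, 100 µM NADPH, 6.5 µM H4B and 3.0 µM oxyhemoglobin. Enzyme addition started the reaction, and initial rates came from NO-hemoglobin formation at 401 nm over 60 sec. Ki = IC50/(1+[S]/Km), Km 1.3 µM.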
# murine macrophage iNOS = murine macrophage iNOS (Mus musculus, UniProt P29477); test: Nitric oxide hemoglobin capture assay, iNOS; conditions: for selectivity n/i: ratio of Ki (iNOS) to Ki (nNOS)
# murine macrophage iNOS, sequence (P29477 whole entry): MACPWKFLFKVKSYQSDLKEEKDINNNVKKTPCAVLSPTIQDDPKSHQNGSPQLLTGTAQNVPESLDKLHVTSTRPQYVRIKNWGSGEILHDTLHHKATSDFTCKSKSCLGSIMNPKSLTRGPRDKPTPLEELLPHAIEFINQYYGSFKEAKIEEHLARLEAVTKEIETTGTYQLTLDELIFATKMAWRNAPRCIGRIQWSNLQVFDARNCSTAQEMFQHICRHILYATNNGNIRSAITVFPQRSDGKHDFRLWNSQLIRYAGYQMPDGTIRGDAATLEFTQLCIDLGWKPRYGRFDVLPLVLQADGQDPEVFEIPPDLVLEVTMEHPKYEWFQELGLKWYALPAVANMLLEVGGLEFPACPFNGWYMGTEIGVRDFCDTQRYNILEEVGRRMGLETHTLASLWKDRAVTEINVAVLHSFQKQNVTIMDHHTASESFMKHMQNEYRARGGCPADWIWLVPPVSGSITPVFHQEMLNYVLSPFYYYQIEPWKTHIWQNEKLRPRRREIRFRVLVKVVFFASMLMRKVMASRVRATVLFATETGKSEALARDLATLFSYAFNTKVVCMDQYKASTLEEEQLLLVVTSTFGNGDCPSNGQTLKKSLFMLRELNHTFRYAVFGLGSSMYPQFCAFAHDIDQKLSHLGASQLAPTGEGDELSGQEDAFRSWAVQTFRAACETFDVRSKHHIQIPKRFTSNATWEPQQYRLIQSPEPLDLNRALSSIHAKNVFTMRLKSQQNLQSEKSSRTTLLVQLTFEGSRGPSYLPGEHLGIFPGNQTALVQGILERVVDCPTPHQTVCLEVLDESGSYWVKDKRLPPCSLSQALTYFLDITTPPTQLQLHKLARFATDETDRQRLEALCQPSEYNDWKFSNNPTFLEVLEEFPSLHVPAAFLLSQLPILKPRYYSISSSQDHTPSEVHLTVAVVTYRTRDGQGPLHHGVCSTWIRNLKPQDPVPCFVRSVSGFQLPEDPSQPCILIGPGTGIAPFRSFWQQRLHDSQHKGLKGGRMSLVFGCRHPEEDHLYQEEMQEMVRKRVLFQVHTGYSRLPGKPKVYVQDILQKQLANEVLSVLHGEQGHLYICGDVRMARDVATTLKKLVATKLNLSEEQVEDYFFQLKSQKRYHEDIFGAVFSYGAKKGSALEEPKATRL
# bovine eNOS = bovine eNOS (Bos taurus, UniProt P29473); test: Nitric oxide hemoglobin capture assay, eNOS; conditions: for selectivity n/e: ratio of Ki (eNOS) to Ki (nNOS)
# rat nNOS, sequence (P29476 whole entry): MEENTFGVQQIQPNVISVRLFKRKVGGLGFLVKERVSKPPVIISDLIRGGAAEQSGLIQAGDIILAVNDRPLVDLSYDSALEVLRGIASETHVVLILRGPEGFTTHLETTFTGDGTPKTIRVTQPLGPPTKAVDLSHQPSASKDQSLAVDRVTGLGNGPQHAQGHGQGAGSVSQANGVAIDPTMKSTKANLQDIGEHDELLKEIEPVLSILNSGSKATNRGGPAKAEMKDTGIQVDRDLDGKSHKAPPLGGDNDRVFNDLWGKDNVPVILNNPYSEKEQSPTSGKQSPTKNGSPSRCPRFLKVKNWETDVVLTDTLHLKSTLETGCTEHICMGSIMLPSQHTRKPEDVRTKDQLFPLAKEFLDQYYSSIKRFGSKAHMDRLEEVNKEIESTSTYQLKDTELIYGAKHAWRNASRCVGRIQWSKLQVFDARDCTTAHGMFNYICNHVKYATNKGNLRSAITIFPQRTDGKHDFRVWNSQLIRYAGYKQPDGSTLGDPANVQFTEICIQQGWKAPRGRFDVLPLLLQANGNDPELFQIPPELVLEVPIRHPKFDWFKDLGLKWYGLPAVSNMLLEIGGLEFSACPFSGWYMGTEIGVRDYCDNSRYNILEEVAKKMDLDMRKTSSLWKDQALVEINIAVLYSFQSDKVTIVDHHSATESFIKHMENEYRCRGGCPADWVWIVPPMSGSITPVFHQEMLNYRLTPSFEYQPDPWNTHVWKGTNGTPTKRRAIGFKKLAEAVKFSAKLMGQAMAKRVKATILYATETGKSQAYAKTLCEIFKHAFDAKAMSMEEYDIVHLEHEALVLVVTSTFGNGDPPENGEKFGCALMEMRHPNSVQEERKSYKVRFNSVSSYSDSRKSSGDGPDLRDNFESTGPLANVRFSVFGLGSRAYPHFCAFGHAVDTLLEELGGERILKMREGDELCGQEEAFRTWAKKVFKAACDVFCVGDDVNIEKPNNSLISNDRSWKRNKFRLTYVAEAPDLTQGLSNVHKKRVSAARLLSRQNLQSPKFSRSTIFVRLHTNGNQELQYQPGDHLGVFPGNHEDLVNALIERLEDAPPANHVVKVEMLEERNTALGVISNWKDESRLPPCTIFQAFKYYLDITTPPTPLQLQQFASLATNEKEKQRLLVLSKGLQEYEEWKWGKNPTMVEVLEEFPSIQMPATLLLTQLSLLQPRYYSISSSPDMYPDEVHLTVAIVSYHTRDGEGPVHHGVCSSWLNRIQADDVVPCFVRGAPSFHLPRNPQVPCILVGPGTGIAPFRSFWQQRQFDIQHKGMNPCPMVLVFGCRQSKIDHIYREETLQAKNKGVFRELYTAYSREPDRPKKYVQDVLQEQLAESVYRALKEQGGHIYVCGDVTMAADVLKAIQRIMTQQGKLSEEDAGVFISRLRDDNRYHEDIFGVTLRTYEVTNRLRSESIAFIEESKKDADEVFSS
Ki (rat nNOS) [µM],Ki (murine macrophage iNOS) [µM],Structure (SMILES),selectivity n/i (murine macrophage iNOS),Ki (bovine eNOS) [µM],selectivity n/e (bovine eNOS)
0.14,10,"Cc1cccc(C2CC2NCCO[C@H]2CNC[C@H]2Cc2cc(C)cc(N)n2)c1 (mixture of isomers) [(±) 2c, 4-Methyl-6-(((3R,4R)-4-(2-((1S,2R/1R,2S)-2-m-tolylcyclopropylamino)ethoxy)pyrrolidin-3-yl)methyl)pyridin-2-amine]",,,
0.071,0.86,"Cc1cc(N)nc(C[C@@H]2CNC[C@@H]2OCCNC2CC2c2cccc(Cl)c2)c1 (mixture of isomers) [(±) 2d, 6-(((3R,4R)-4-(2-((1S,2R/1R,2S)-2-(3-Clorophenyl)cyclopropylamino)ethoxy)pyrrolidin-3-yl)methyl)-4-methylpyridin-2-amine]",12,26,370
0.175,12,"Cc1cc(N)nc(C[C@@H]2CNC[C@@H]2OCCN[C@H]2C[C@@H]2c2cccc(F)c2)c1 [Compound 2b, 6-(((3R,4R)-4-(2-((1S,2R)-2-(3-Fluorophenyl)cyclopropylamino)ethoxy)pyrrolidin-3-yl)methyl)-4-methylpyridin-2-amine]",,,

Structure (SMILES),Ki (rat nNOS) [µM],Ki (murine macrophage iNOS) [µM],selectivity n/i (murine macrophage iNOS),Ki (bovine eNOS) [µM],selectivity n/e (bovine eNOS)
"Cc1cc(N)nc(C[C@@H]2CNC[C@@H]2OCCNC(C)Cc2cccc(F)c2)c1.Cl (mixture of isomers) [(±) 2e, 6-(((3R,4R)-4-(2-(((R/S)-1-(3-fluorophenyl)propan-2-yl)amino)ethoxy)pyrrolidin-3-yl)methyl)-4-methylpyridin-2-amine]",0.046,10.2,220,68,1500
